Activity calls are given as the source filed them. No cut-off for these calls is given here.
What was measured:
[1] = tested on: Human immunodeficiency virus 1; assay: Antiviral activity against HIV1 NL4-3 infected in human MT4 cells assessed as p24 antigen level after 4 days by ELISA; type: functional, organism-based; details: Human immunodeficiency virus 1, NL4-3, MT4, 96 h
In short: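 MT-4 cells infected with HIV-1 NL4-3 variants at MOI 0.01; supernatants harvested day 4 post-infection for p24 antigen capture ELISA. IC50 is the concentration inhibiting replication by 50%; values are averages of at least three separate experiments.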

[2] = tested on: Human immunodeficiency virus 1; assay: Antiviral activity against HIV1 infected in human TZM-bl cells assessed as reduction of viral entry after 48 hrs by luciferase reporter gene assay; type: functional, organism-based
In short: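 Single-round infection of TZM-bl cells (HeLa clone expressing CD4/CCR5 with HIV-1 LTR-driven firefly luciferase) with HIV-1 at 200 TCID50 mixed with test samples. After 48 h, medium was replaced with Bright-Glo reagent and luminescence read. IC50 is the concentration giving 50% RLU reduction versus virus-control wells after background subtraction.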

[3] = Therapeutic index, ratio of CC50 for human MT4 cells to IC50 for HIV-1 NL4-3; type: cell-based; details: read-out: Ratio CC50/IC50
In short: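 TI calculated as CC50 (mock-infected MT-4 growth, 2 days) divided by IC50 (HIV-1 NL4-3 replication in MT-4 cells, p24 ELISA at day 4).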

MT4 = assay: Cytotoxicity against human MT4 cells after 2 days; type: cell-based; details: mt4, 48 h
[4] = tested on: Human immunodeficiency virus 1; assay: Antiviral activity against HIV1 NL4-3 infected in human MT4 cells assessed as p24 antigen level at 10 uM after 4 days by ELISA; type: functional, organism-based
[5] = tested on: Human immunodeficiency virus 1; assay: Antiviral activity against HIV1 infected in human TZM-bl cells assessed as reduction of viral […] after 48 hrs by luciferase reporter gene assay; type: functional, organism-based
In short: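 Single-round infection of TZM-bl cells (HeLa clone expressing CD4 and CCR5, HIV-1 LTR-driven firefly luciferase) with HIV-1 at 200 TCID50 mixed with samples. Luminescence read after 48 h. IC50 is the concentration giving 50% lower RLU than virus control wells, after subtracting background RLU.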

Row | Structure (SMILES) | IC50 [1] [nM] | Activity [2] | selectivity ratio [3] | CC50 (MT4) [nM] | Activity [4] | Activity [5]
1 | C=C(C)[C@@H]1CC[C@]2(C(=O)OCc3cn([C@H]4C[C@H](n5cc(C)c(=O)[nH]c5=O)O[C@@H]4CO)nn3)CC[C@]3(C)[C@H](CC[C@@H]4[C@@]5(C)CC[C@H](OC(=O)CC(C)(C)C(=O)O)C(C)(C)[C@@H]5CC[C@]43C)[C@@H]12 | 100 | inactive | 101 | 11000 |  | 
2 | C=C(C)[C@@H]1CC[C@]2(C(=O)N3CCC(CCCC(=O)N4CCOCC4)CC3)CC[C@]3(C)[C@H](CC[C@@H]4[C@@]5(C)CC[C@H](O)C(C)(C)[C@@H]5CC[C@]43C)[C@@H]12 |  | inactive |  |  | inactive | 
3 | C=C(C)[C@@H]1CC[C@]2(C(=O)N3CCC(CCCC(=O)NC)CC3)CC[C@]3(C)[C@H](CC[C@@H]4[C@@]5(C)CC[C@H](OC(=O)CC(C)(C)C(=O)O)C(C)(C)[C@@H]5CC[C@]43C)[C@@H]12 | 240 | inactive | > 55.5 | > 13300 |  | 
4 | C#CCOC(=O)[C@]12CC[C@@H](C(=C)C)[C@@H]1[C@H]1CC[C@@H]3[C@@]4(C)CC[C@H](O)C(C)(C)[C@@H]4CC[C@@]3(C)[C@]1(C)CC2 |  | inactive |  |  | inactive | 
5 | C=C(C)[C@@H]1CC[C@]2(C(=O)O)CC[C@]3(C)[C@H](CC[C@@H]4[C@@]5(C)CC[C@H](OCOCCOC)C(C)(C)[C@@H]5CC[C@]43C)[C@@H]12 |  | inactive |  |  | inactive | 
6 | C=C(C)[C@@H]1CC[C@]2(C(=O)N3CCN(CCCCC(=O)O)CC3)CC[C@]3(C)[C@H](CC[C@@H]4[C@@]5(C)CC[C@H](O)C(C)(C)[C@@H]5CC[C@]43C)[C@@H]12 |  | inactive |  |  | inactive | 
7 | C=C(C)[C@@H]1CC[C@]2(C(=O)N3CCC(CCCC(=O)N4CCOCC4)CC3)CC[C@]3(C)[C@H](CC[C@@H]4[C@@]5(C)CC[C@H](OC(=O)CC(C)(C)C(=O)O)C(C)(C)[C@@H]5CC[C@]43C)[C@@H]12 | 70 | inactive | 156 | 10900 |  | 
8 | C=C(C)[C@@H]1CC[C@]2(C(=O)OCCC)CC[C@]3(C)[C@H](CC[C@@H]4[C@@]5(C)CC[C@H](O)C(C)(C)[C@@H]5CC[C@]43C)[C@@H]12 |  | inactive |  |  | inactive | Active
9 | C=C(C)[C@@H]1CC[C@]2(C(=O)O)CC[C@]3(C)[C@H](CC[C@@H]4[C@@]5(C)CC[C@H](O)C(C)(C)[C@@H]5CC[C@]43C)[C@@H]12 |  | Active |  |  |  | 
10 | C=C(C)[C@@H]1CC[C@]2(C(=O)ON3C(=O)CCC3=O)CC[C@]3(C)[C@H](CC[C@@H]4[C@@]5(C)CC[C@H](OC(=O)CC(C)(C)C(=O)O)C(C)(C)[C@@H]5CC[C@]43C)[C@@H]12 | 130 | inactive | 86.2 | 11000 |  | 
11 | C=C(C)[C@@H]1CC[C@]2(C(=O)N3CCC(CCCC(=O)NCCCN4CCOCC4)CC3)CC[C@]3(C)[C@H](CC[C@@H]4[C@@]5(C)CC[C@H](O)C(C)(C)[C@@H]5CC[C@]43C)[C@@H]12 |  | inactive |  |  | inactive | 
12 | C#CCOC(=O)[C@]12CC[C@@H](C(=C)C)[C@@H]1[C@H]1CC[C@@H]3[C@@]4(C)CC[C@H](OC(=O)CC(C)(C)C(=O)O)C(C)(C)[C@@H]4CC[C@@]3(C)[C@]1(C)CC2 | 67 | inactive | 226 | 15300 |  | 
13 | C=C(C)[C@@H]1CC[C@]2(C(=O)OCCOCCOCCOCCO)CC[C@]3(C)[C@H](CC[C@@H]4[C@@]5(C)CC[C@H](O)C(C)(C)[C@@H]5CC[C@]43C)[C@@H]12 |  | inactive |  |  | inactive | 
14 | C=C(C)[C@@H]1CC[C@]2(C(=O)N3CCC(CCCC(=O)NCCN4CCOCC4)CC3)CC[C@]3(C)[C@H](CC[C@@H]4[C@@]5(C)CC[C@H](O)C(C)(C)[C@@H]5CC[C@]43C)[C@@H]12 |  | inactive |  |  | inactive | 
15 | C=C(C)[C@@H]1CC[C@]2(C(=O)OCOC)CC[C@]3(C)[C@H](CC[C@@H]4[C@@]5(C)CC[C@H](OCOC)C(C)(C)[C@@H]5CC[C@]43C)[C@@H]12 |  | inactive |  |  | inactive | 
16 | C=C(C)[C@@H]1CC[C@]2(C(=O)N3CCN(CCCC(=O)O)CC3)CC[C@]3(C)[C@H](CC[C@@H]4[C@@]5(C)CC[C@H](O)C(C)(C)[C@@H]5CC[C@]43C)[C@@H]12 |  | inactive |  |  | inactive | 

Row | Structure (SMILES) | IC50 [1] [nM] | Activity [2] | selectivity ratio [3] | CC50 (MT4) [nM] | Activity [4] | Activity [5]
17 | C=C(C)[C@@H]1CC[C@]2(C(=O)OCOC)CC[C@]3(C)[C@H](CC[C@@H]4[C@@]5(C)CC[C@H](OC(=O)CC(C)(C)C(=O)O)C(C)(C)[C@@H]5CC[C@]43C)[C@@H]12 | 170 | inactive | 70.9 | 12400 |  | 
18 | C=C(C)[C@@H]1CC[C@]2(C(=O)OCCCCCC(=O)OCC)CC[C@]3(C)[C@H](CC[C@@H]4[C@@]5(C)CC[C@H](O)C(C)(C)[C@@H]5CC[C@]43C)[C@@H]12 |  | inactive |  |  | inactive | 
19 | C=C(C)[C@@H]1CC[C@]2(C(=O)OCCC)CC[C@]3(C)[C@H](CC[C@@H]4[C@@]5(C)CC[C@H](OC(=O)CC(C)(C)C(=O)O)C(C)(C)[C@@H]5CC[C@]43C)[C@@H]12 | 88 | inactive | 118 | 10400 |  | Active
20 | C=C(C)[C@@H]1CC[C@]2(C(=O)OCCCCCC)CC[C@]3(C)[C@H](CC[C@@H]4[C@@]5(C)CC[C@H](OC(=O)CC(C)(C)C(=O)O)C(C)(C)[C@@H]5CC[C@]43C)[C@@H]12 | 1800 | inactive | 8.3 | 14800 |  | Active
21 | C=C(C)[C@@H]1CC[C@]2(C(=O)OCCOCCOCCOCCOC(=O)CC(C)(C)C(=O)O)CC[C@]3(C)[C@H](CC[C@@H]4[C@@]5(C)CC[C@H](OC(=O)CC(C)(C)C(=O)O)C(C)(C)[C@@H]5CC[C@]43C)[C@@H]12 | 79 | inactive | 111 | 8900 |  | 
22 | C=C(C)[C@@H]1CC[C@]2(C(=O)OCCCc3ccccc3)CC[C@]3(C)[C@H](CC[C@@H]4[C@@]5(C)CC[C@H](O)C(C)(C)[C@@H]5CC[C@]43C)[C@@H]12 |  | inactive |  |  | inactive | 
23 | C=C(C)[C@@H]1CC[C@]2(C(=O)O)CC[C@]3(C)[C@H](CC[C@@H]4[C@@]5(C)CC[C@H](OCOC)C(C)(C)[C@@H]5CC[C@]43C)[C@@H]12 |  | inactive |  |  | inactive | 
24 | C=C(C)[C@@H]1CC[C@]2(C(=O)OCCCCCC)CC[C@]3(C)[C@H](CC[C@@H]4[C@@]5(C)CC[C@H](O)C(C)(C)[C@@H]5CC[C@]43C)[C@@H]12 |  | inactive |  |  | inactive | Active
25 | C=C(C)[C@@H]1CC[C@]2(C(=O)OCCCCCCCC)CC[C@]3(C)[C@H](CC[C@@H]4[C@@]5(C)CC[C@H](OC(=O)CC(C)(C)C(=O)O)C(C)(C)[C@@H]5CC[C@]43C)[C@@H]12 |  | inactive |  |  | inactive | 
26 | C=C(C)[C@@H]1CC[C@]2(C(=O)OCOC)CC[C@]3(C)[C@H](CC[C@@H]4[C@@]5(C)CC[C@H](O)C(C)(C)[C@@H]5CC[C@]43C)[C@@H]12 |  | inactive |  |  | inactive | 
27 | C=C(C)[C@@H]1CC[C@]2(C(=O)N3CCC(CCCC(=O)NC)CC3)CC[C@]3(C)[C@H](CC[C@@H]4[C@@]5(C)CC[C@H](O)C(C)(C)[C@@H]5CC[C@]43C)[C@@H]12 |  | inactive |  |  | inactive | 
28 | C=C(C)[C@@H]1CC[C@]2(C(=O)ON3C(=O)CCC3=O)CC[C@]3(C)[C@H](CC[C@@H]4[C@@]5(C)CC[C@H](O)C(C)(C)[C@@H]5CC[C@]43C)[C@@H]12 |  | inactive |  |  | inactive | 
29 | C=C(C)[C@@H]1CC[C@]2(C(=O)OCCCCCCCC)CC[C@]3(C)[C@H](CC[C@@H]4[C@@]5(C)CC[C@H](O)C(C)(C)[C@@H]5CC[C@]43C)[C@@H]12 |  | inactive |  |  | inactive | 
30 | C=C(C)[C@@H]1CC[C@]2(C(=O)OCCCCCC(=O)OCC)CC[C@]3(C)[C@H](CC[C@@H]4[C@@]5(C)CC[C@H](OC(=O)CC(C)(C)C(=O)O)C(C)(C)[C@@H]5CC[C@]43C)[C@@H]12 | 56 | inactive | 154 | 8600 |  | Active
31 | C=C(C)[C@@H]1CC[C@]2(C(=O)OCOCCOC)CC[C@]3(C)[C@H](CC[C@@H]4[C@@]5(C)CC[C@H](O)C(C)(C)[C@@H]5CC[C@]43C)[C@@H]12 |  | inactive |  |  | inactive | 
32 | C=C(C)[C@@H]1CC[C@]2(C(=O)OCOCCOC)CC[C@]3(C)[C@H](CC[C@@H]4[C@@]5(C)CC[C@H](OCOCCOC)C(C)(C)[C@@H]5CC[C@]43C)[C@@H]12 |  | inactive |  |  | inactive | 
